Key:
[1] = target: T1, Aromatase (Homo sapiens, UniProt P11511); assay: Binding affinity for human placental microsome Cytochrome P450 19A1 by nonlinear regression analysis; details: read-out: Ki app
T1 sequence (P11511 whole entry): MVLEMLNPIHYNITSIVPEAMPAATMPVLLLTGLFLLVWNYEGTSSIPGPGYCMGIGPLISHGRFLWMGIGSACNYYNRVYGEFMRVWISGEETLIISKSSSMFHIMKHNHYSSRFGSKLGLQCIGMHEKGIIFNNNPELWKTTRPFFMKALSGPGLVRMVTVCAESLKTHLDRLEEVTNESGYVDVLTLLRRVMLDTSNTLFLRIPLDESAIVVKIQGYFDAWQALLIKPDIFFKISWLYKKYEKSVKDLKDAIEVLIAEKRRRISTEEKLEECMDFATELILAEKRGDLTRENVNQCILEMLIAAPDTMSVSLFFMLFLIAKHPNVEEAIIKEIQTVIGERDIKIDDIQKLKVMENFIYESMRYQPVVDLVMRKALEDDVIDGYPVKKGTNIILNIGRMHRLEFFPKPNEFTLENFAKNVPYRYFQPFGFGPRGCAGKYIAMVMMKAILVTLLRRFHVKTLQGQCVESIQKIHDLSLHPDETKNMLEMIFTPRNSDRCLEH
How it was run: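 Human placental microsomes (0.025-0.03 mg protein) in 1.0 mL 0.1 M phosphate buffer pH 7.4, 37 °C in air, 10 min, initial velocity conditions. [1β-3H]androstenedione diluted with unlabelled androstenedione, 0.005-0.25 µM. Inhibitor at 250, 375 and 500 nM, plus no-inhibitor controls and 0-min blanks. 3H2O release counted; Ki derived by regression analysis; duplicate determinations.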

[2] = target: T1, Aromatase; assay: Inhibition of human placental microsome Cytochrome P450 19A1
How it was run: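 Tritiated-water release assay in 0.1 M phosphate pH 7.4. Lyophilized human placental microsomes (0.25 mg) with 0.25 µM [1β-3H]androstenedione, glucose 6-phosphate 5.3 mM, NADP 0.6 mM, G6PDH, 1.0 mM EDTA. Inhibitors from 10^-5 to 10^-8 M, added in ethanol. 15 min at 37 °C; CHCl3 extraction, then the aqueous phase counted by scintillation.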

[3] = Compound was tested for inactivation kinetic values; details: read-out: Ki app (inact)
How it was run: (§1)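 Inhibitor, various concentrations, preincubated at 37 °C with placental microsomes (0.08-0.1 mg/mL) and NADPH (0.1 mM) in 0.1 M phosphate pH 7.4. Aliquots taken over time, diluted 10-fold in cold buffer, then assayed with 0.25 µM [1β-3H]androstenedione plus NADPH-generating system, 30 min at 37 °C. Half-lives plotted against 1/[I] (Kitz-Wilson); Ki(inact) from X-intercept, T1/2 from Y-intercept; duplicate determinations.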

[4] = The T1/2 values were obtained from the time point at which each half-time reached 50% of its value at zero time; type: ADME; how it was run: as §1
[5] = Selectivity index of Kcat/app Ki(inact)
How it was run: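 Lyophilized human placental microsomes (0.08-0.1 mg/mL protein) were preincubated at 37 °C with varied inhibitor concentrations and 0.1 mM NADPH in 0.1 M phosphate buffer, pH 7.4. Timed aliquots were diluted 10-fold in cold buffer. Residual activity was read as 3H2O release from 0.25 µM [1β-3H]androstenedione with an NADPH-generating system (30 min, 37 °C). Half-life versus 1/[I] (Kitz-Wilson) gave Ki(inact) and kcat. Duplicates.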

[6] = The T1/2 value was obtained from the time point at which each half-time reached 50% of its value at zero time; type: ADME; how it was run: as §1

| Compound | Ki [1] [nM] | IC50 [2] [nM] | KI (inactivation) [3] [nM] | T1/2 [4] [min] | Selectivity index [5] | T1/2 [6] [min] |
| --- | --- | --- | --- | --- | --- | --- |
| C#CC[C@H]1CC2C3CCC(=O)C3(C)CCC2C2(C)CCC(=O)C=C12 (some centres undefined) | 37 | 176 |  |  |  |  |
| C#CC[C@]12CCC(=O)C=C1CC[C@@H]1[C@@H]2CC[C@]2(C)C(=O)CC[C@@H]12 [PLOMESTANE] | 15.2 | 56.2 | 59.5 | 8.9 | 24 |  |
| C#CC[C@H]1CC2C(CCC3(C)C(=O)CCC23)C2CCC(=O)C=C21 (some centres undefined) | 65.8 | 187 |  |  |  |  |
| C#CC[C@@H]1CC2C3CCC(=O)C3(C)CCC2C2(C)CCC(=O)C=C12 (some centres undefined) | 10 | 31 | 72.4 |  | 21 | 7.6 |
| C#CC[C@@H]1CC2C(CCC3(C)C(=O)CCC23)C2CCC(=O)C=C21 (some centres undefined) | 47.6 | 275 | 19.8 |  | 65 | 8.9 |
